Assay results: article PMC11750580 (Toxicology Reports, 2024)

Assays:
CYP1A genes = conditions: HepaRG cells; cited from earlier work
MTT cytotoxicity, HepaRG = format: cell-based, human; conditions: human, HepaRG cells (differentiated)
MTT cytotoxicity, T47D = format: cell-based; conditions: human, T47D cells
[1] = molecular target: T1, human aryl hydrocarbon receptor (AhR) (Homo sapiens, UniProt P35869); conditions: HepG2-AhR Lucia cells
T1 sequence (P35869 11-848): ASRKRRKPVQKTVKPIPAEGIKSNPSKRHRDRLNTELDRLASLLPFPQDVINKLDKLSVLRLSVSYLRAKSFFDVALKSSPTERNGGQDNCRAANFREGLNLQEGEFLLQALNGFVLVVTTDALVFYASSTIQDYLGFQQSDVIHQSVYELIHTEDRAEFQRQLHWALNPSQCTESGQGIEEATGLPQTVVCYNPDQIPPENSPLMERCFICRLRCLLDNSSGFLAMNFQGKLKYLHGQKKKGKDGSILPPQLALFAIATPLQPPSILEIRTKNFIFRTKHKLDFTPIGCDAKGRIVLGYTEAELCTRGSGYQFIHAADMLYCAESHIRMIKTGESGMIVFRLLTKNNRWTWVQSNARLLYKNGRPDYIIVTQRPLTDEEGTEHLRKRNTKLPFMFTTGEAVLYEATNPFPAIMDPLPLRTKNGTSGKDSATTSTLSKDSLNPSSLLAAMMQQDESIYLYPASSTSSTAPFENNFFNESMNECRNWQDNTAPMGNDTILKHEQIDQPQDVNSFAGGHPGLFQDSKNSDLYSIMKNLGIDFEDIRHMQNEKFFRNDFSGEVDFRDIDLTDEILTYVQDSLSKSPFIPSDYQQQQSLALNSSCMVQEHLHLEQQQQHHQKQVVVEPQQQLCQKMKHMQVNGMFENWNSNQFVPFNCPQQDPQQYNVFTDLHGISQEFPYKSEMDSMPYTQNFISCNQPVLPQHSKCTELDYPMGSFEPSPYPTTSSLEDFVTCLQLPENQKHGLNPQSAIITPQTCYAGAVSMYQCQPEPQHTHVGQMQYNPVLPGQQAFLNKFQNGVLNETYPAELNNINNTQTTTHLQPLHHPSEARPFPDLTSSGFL

[2] = molecular target: T1, human aryl hydrocarbon receptor (AhR); experiment: cell-based
MTT cytotoxicity, MSC = format: cell-based, human; conditions: human, adipose-derived mesenchymal stem cells (MSC)
Caco-2 cells [3] = experiment: Cell proliferation and migration; format: cell-based, human; conditions: for effect on cell proliferation rate vs media control: Caco-2, 10 µM, p < 0.05; for effect on growth and proliferation vs media control: Caco-2, any tested concentration (0.1, 1, 10 µM); for proliferation speed compared to control (100 %): Caco-2, 1 µM, 24 h
Summary of the method: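 Cells were seeded at 100,000 cells/mL in 48-well plates and grown to 90–100 % confluence. Each monolayer was scratched with a pipette tip. Medium was then replaced with exposure medium containing 0.1, 1 or 10 µM test compound; cytochalasin D (1 mM) was the positive control. Wells were imaged by automated phase-contrast microscopy every 30 min for 24 h. Read-outs were cell-free area (mm2) and proliferation rate relative to media control (n = 8–16; one-way ANOVA, Dunnett's).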

MTT cytotoxicity, MRC-5 = format: cell-based; conditions: human, MRC-5 cells
MTT cytotoxicity, Caco-2 = format: cell-based; conditions: human, Caco-2 cells
MTT cytotoxicity, HepG2 = format: cell-based; conditions: human, HepG2 cells
HepaRG cells = experiment: MTT cytotoxicity, HepaRG; format: cell-based, human; conditions: HepaRG, 24 h exposure, MTT, average ± SD
[4] = system: V79–4 Chinese hamster fibroblasts; conditions: V79–4, 300 µM; cited from earlier work
MCF-7 cells = conditions: MCF-7, 100 µM; cited from earlier work
V79 379 A cells = conditions: 0.1 mM, 2-hour exposure; cited from earlier work
Caco-2 cells [5] = conditions: Caco-2, 500–1000 µM, 72-hour exposure; ref Tomii et al. 31; cited from earlier work
[6] = system: adipose-derived mesenchymal stem cells (MSC); experiment: MTT cytotoxicity, MSC; format: cell-based, human; conditions: MSC, 24 h exposure, MTT, average ± SD
MRC-5 cells = conditions: MRC-5, 30 µg/mL, exposure duration not specified; ref Yap et al. 52; cited from earlier work
goats = conditions: oral, 0.16 g/kg body weight, within 4–24 h; cited from earlier work
[7] = Indole derivatives quantification in cell media; format: physicochemical; conditions: after 24 h of incubation
Summary of the method: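 Test compounds in cell media were measured by reversed-phase HPLC with fluorescence detection on a C18 column (2.2 µm, 150 × 2.1 mm) at 30 °C. A binary gradient ran from 50 mM KH2PO4 (pH 3.3) to that buffer/acetonitrile 700:300. Excitation was 270 nm and emission 350 nm. Compounds were identified by co-chromatography with authentic standards and quantified by peak area.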

Caco-2 cells [8] = conditions: cited from earlier work

For `Cc1ccc2cc[nH]c2c1` [6-MI], the “induction of CYP1A gene expression” value (CYP1A genes) is given as “comparable to TCDD”.
In the case of `Cn1ccc2ccccc21` [1-MI], the “induction of CYP1A genes, % of the level of TCDD” value (CYP1A genes) is listed as “about 50%”.
With `O=C(O)c1c[nH]c2ccccc12` [I3CA, indole-3-carboxylic acid] the EC50 at 24 h (MTT cytotoxicity, HepaRG) was 53000 ± 12100 nM, the EC50 at 24 h (MTT cytotoxicity, T47D) was > 100000 nM and the AhR agonist character [1] was “strong agonists”. The EC50 [2] was 880 nM, the EC50 at 24 h (MTT cytotoxicity, MSC) was 640 ± 310 nM and the “effect on cell proliferation rate vs media control” value (Caco-2 cells [3]) was “significant reduction in cell proliferation rates”. For the same molecule, the EC50 at 24 h (MTT cytotoxicity, MRC-5) was 520 ± 80 nM, the EC50 at 24 h (MTT cytotoxicity, Caco-2) was > 100000 nM and the EC50 at 24 h (MTT cytotoxicity, HepG2) was > 100000 nM.
In the case of `Cc1cccc2[nH]ccc12` [4-MI], the “induction of CYP1A gene expression” value (CYP1A genes) is given as “comparable to TCDD”.
With `O=C(O)CCc1c[nH]c2ccccc12` [IPA, indole-3-propionic acid] the EC50 at 24 h (MTT cytotoxicity, HepaRG) was > 100000 nM, the “Cytotoxic evaluation (EC50)” value (HepaRG cells) was “no sensitivity” and the EC50 at 24 h (MTT cytotoxicity, T47D) was 2020 ± 130 nM. For the same molecule, the AhR agonist character [1] was “strong agonists”, the EC50 [2] was 110 nM and the EC50 at 24 h (MTT cytotoxicity, MSC) was 400 ± 140 nM. The “effect on growth and proliferation vs media control” value (Caco-2 cells [3]) was “no significant differences”, the EC50 at 24 h (MTT cytotoxicity, MRC-5) was 910 ± 100 nM and the EC50 at 24 h (MTT cytotoxicity, Caco-2) was > 100000 nM. The EC50 at 24 h (MTT cytotoxicity, HepG2) was > 100000 nM.
For `c1ccc2c(c1)cc1ccc3cccc4ccc2c1c34` [BaP, benzo[a]pyrene, reference compound], the AhR agonist character [1] was “partial agonists”.
In the case of `O=Cc1ccc2cc[nH]c2c1` [indole-6-carboxaldehyde], the toxicity [4] is listed as “no toxicity”.
With `O=c1cc(-c2ccccc2)oc2ccc3ccccc3c12` [BNF, β-naphthoflavone, reference compound] the AhR agonist character [1] was “partial agonists”.
`Clc1cc2c(cc1Cl)Oc1cc(Cl)c(Cl)cc1O2` [TCDD, 2,3,7,8-tetrachlorodibenzo-p-dioxin, reference compound] gave an EC50 [2] of 0.3 to 2.3 nM.
In the case of `O=C(O)Cc1c[nH]c2ccccc12` [IAA, indole-3-acetic acid], the EC50 at 24 h (MTT cytotoxicity, HepaRG) is listed as 2210 ± 320 nM, the cytotoxicity (MCF-7 cells) is listed as “did not show cytotoxicity” and the EC50 at 24 h (MTT cytotoxicity, T47D) is listed as 1680 ± 460 nM. The cytotoxic response (V79 379 A cells) was “did not show a cytotoxic response”, the “effect on cell count and cytotoxicity (LDH assay)” value (Caco-2 cells [5]) was “reduced Caco-2 cell count without causing cytotoxicity” and the EC50 at 24 h (MTT cytotoxicity, MSC) was > 100000 nM. For the same molecule, the “Cytotoxic evaluation (EC50)” value [6] was “did not show toxicity”, the “effect on growth and proliferation vs media control” value (Caco-2 cells [3]) was “no significant differences” and the EC50 at 24 h (MTT cytotoxicity, MRC-5) was 2550 ± 1950 nM. For the same molecule, the EC50 at 24 h (MTT cytotoxicity, Caco-2) was 520 ± 120 nM, the EC50 at 24 h (MTT cytotoxicity, HepG2) was > 100000 nM and the cytotoxic effects (MRC-5 cells) was “no cytotoxic effects”.
With `Cc1c[nH]c2ccccc12` [3-MI, 3-methylindole] the EC50 at 24 h (MTT cytotoxicity, HepaRG) was 66400 ± 21800 nM, the EC50 at 24 h (MTT cytotoxicity, T47D) was > 100000 nM and the AhR agonist character [1] was “partial agonists”. For the same molecule, the EC50 [2] was 1400 nM, the EC50 at 24 h (MTT cytotoxicity, MSC) was 330 ± 100 nM and the “effect on cell proliferation vs media control” value (Caco-2 cells [3]; Caco-2, 0.1 µM) was “significant decrease in proliferation”. For the same molecule, the “proliferation speed compared to control (100 %)” value (Caco-2 cells [3]) was 68.2 ± 7.4%, the “effect on cell proliferation rate vs media control” value (Caco-2 cells [3]) was “significant reduction in cell proliferation rates” and the EC50 at 24 h (MTT cytotoxicity, MRC-5) was 21900 ± 8060 nM. For the same molecule, the “induction of CYP1A genes, % of the level of TCDD” value (CYP1A genes) was “about 50%”, the pulmonary toxicity findings (goats) was “severe pulmonary edema, denuded bronchioles, and necrotic alveolar cells” and the EC50 at 24 h (MTT cytotoxicity, Caco-2) was > 100000 nM. For the same molecule, the EC50 at 24 h (MTT cytotoxicity, HepG2) was > 100000 nM.
With `c1ccc2[nH]ccc2c1` [Indole, indole] the EC50 at 24 h (MTT cytotoxicity, HepaRG) was > 100000 nM, the EC50 at 24 h (MTT cytotoxicity, T47D) was > 100000 nM and the AhR agonist character [1] was “weak AhR ligand”. For the same molecule, the EC50 [2] was 32100 nM, the EC50 at 24 h (MTT cytotoxicity, MSC) was > 100000 nM and the “recovery rate in cell media (actual vs nominal concentration)” value [7] was “exceeding 100%”. For the same molecule, the “effect on cell proliferation rate vs media control” value (Caco-2 cells [3]) was “significant reduction in cell proliferation rates”, the EC50 at 24 h (MTT cytotoxicity, MRC-5) was > 100000 nM and the “concentration inducing toxic effects” value (Caco-2 cells [8]; Caco-2) was 5000 µM. For the same molecule, the EC50 at 24 h (MTT cytotoxicity, Caco-2) was > 100000 nM and the EC50 at 24 h (MTT cytotoxicity, HepG2) was > 100000 nM.
In the case of `O=Cc1c[nH]c2ccccc12` [I3A, indole-3-aldehyde], the EC50 at 24 h (MTT cytotoxicity, HepaRG) is reported as 1980 ± 730 nM, the EC50 at 24 h (MTT cytotoxicity, T47D) is reported as > 100000 nM and the AhR agonist character [1] is reported as “strong agonists”. For the same molecule, the EC50 [2] was 40 nM, the EC50 at 24 h (MTT cytotoxicity, MSC) was 1870 ± 830 nM and the “proliferation speed compared to control (100 %)” value (Caco-2 cells [3]) was 71.3 ± 5.1%. For the same molecule, the “effect on cell proliferation rate vs media control” value (Caco-2 cells [3]) was “significant reduction in cell proliferation rates”, the EC50 at 24 h (MTT cytotoxicity, MRC-5) was 49800 ± 14500 nM and the “reduction in cell viability” value (Caco-2 cells [8]; Caco-2, 160 µM, ref Liu et al. 30) was 89.6%. The EC50 at 24 h (MTT cytotoxicity, Caco-2) was > 100000 nM and the EC50 at 24 h (MTT cytotoxicity, HepG2) was > 100000 nM.
